Measurements collected from several papers.
Lines come from different studies, so protocols differ.

O=c1cc(OCc2cc(-c3ccccn3)no2)c2ccccc2o1  IC50 (CAPAN-1; cell growth or viability, MTS; 72 h): > 100000 nM
C/C=C1\NC(=O)[C@H]2CSSCC/C=C/[C@H](CC(=O)N[C@H](C(C)C)C(=O)N2)OC(=O)[C@H](C(C)C)NC1=O  IC50 (MP46; cell growth or viability, ATP luminescence; 72 h): 1.27 nM
COc1ccc(C[C@H](N)C(=O)N[C@H]2[C@@H](O)[C@H](n3cnc4c(N(C)C)ncnc43)O[C@@H]2CO)cc1  IC50 (THP-1; cell growth or viability; 72 h): 2030 nM
O=C(NO)c1ccc(Cn2cnc3c(Nc4cccc([N+](=O)[O-])c4)ncnc32)cc1  IC50 (THP-1; cell growth or viability, MTT; 72 h): 530 nM
COc1nnc2ccc(N3CCC(c4ccc(OCCN5CCN(C)C(=O)[C@H]5C)cc4)CC3)nn12  IC50 (MP46; cell growth or viability, ATP luminescence; 72 h): 68.3 nM
CSC(=O)c1cccc2nnsc12  IC50 (HepaRG; reactive oxygen species, inhibitor; 16 h): 10700 nM
O=C(CSc1nc2ccccc2s1)N/N=C/c1ccc(OCC(=O)Nc2ccc([N+](=O)[O-])cc2)cc1  IC50 (CAPAN-1; cell growth or viability, MTS; 72 h): 29400 nM
COc1ccc(N(C)c2nc(C)nc3ccccc23)cc1OCCCC(=O)NO  IC50 (MP46; cell growth or viability, ATP luminescence; 72 h): 94.8 nM
O=C(NO)c1ccc(Cn2cnc3c(Nc4ccc(Br)cc4F)ncnc32)cc1  IC50 (THP-1; cell growth or viability, MTT; 72 h): 930 nM
CC1(P2(=O)CCCCC2)C=CCC=C1  IC50 (SW-620; cell growth or viability, MTT; 72 h): > 100000 nM
O=C(NO)c1ccc(Cn2cnc3c(Nc4ccc(Cl)cc4)ncnc32)cc1  IC50 (THP-1; cell growth or viability, MTT; 72 h): 190 nM
CONC(=O)c1cccc2c1cc(C)n2-c1nc2c(c(NCc3ccccc3)n1)CCCN2  IC50 (SW-620; cell growth or viability; 72 h): 2300 nM
FC(F)(F)c1ccc(-c2cc(COc3cc(C(F)(F)F)nc4ccccc34)on2)cc1  IC50 (CAPAN-1; cell growth or viability, MTS; 72 h): > 100000 nM
COc1ccc(Nc2ncnc3c2ncn3Cc2ccc(C(=O)Nc3ccccc3N)cc2)cc1  IC50 (THP-1; cell growth or viability, MTT; 72 h): 930 nM
Cc1cccc(C)c1NC(=O)CN1CCCC1=O  IC50 (HepaRG; reactive oxygen species, inhibitor; 16 h): 5930 nM
O=[N+]([O-])c1ccc(Sc2cccc[n+]2[O-])c2nonc12  IC50 (MP46; cell growth or viability, ATP luminescence; 72 h): 2790 nM
CC1(COc2ccc(CC3SC(=O)NC3=O)cc2)CCCCC1 (stereo not shown)  IC50 (HepaRG; reactive oxygen species, inhibitor; 16 h): 11100 nM
CC(C)(C)c1cnc(CSc2cnc(NC(=O)C3CCN(C(=O)CCCCCCCN4Cc5cc6c(cc5C4)C(=O)N(C4CCC(=O)NC4=O)C6=O)CC3)s2)o1 (stereo not shown)  IC50 (SJSA-1; cell growth or viability, MTT): 174 nM
FC(F)(F)c1cc(OCc2cc(-c3ccccc3)no2)c2ccccc2n1  IC50 (CAPAN-1; cell growth or viability, MTS; 72 h): 7400 nM
CCOc1ccc(Nc2c3c(nc4ccccc24)CCC3)cc1  IC50 (THP-1; cell growth or viability; 72 h): 18600 nM
Cc1noc2c1-c1ccc(-c3cnn(C)c3)cc1C(c1ccc(Cl)cc1)=N[C@H]2CC(N)=O  IC50 (MP46; cell growth or viability, ATP luminescence; 72 h): 248 nM
O=c1cc(OCc2cc(-c3ccccc3)no2)c2ccccc2o1  IC50 (CAPAN-1; cell growth or viability, MTS; 72 h): > 100000 nM
COc1cc([C@@H]2c3cc4c(cc3[C@@H](O[C@@H]3O[C@@H]5CO[C@@H](C)O[C@H]5[C@H](O)[C@H]3O)[C@H]3COC(=O)[C@H]23)OCO4)cc(OC)c1O  IC50 (CAPAN-1; cell growth or viability, MTS; 72 h): 240 nM
c1ccc(-c2cc(CNc3cccc4cccnc34)on2)nc1  IC50 (CAPAN-1; cell growth or viability, MTS; 72 h): 13100 nM
CC(=O)N1c2ccc(-c3ccc(C(=O)O)cc3)cc2[C@H](Nc2ccc(Cl)cc2)C[C@@H]1C  IC50 (MP46; cell growth or viability, ATP luminescence; 72 h): 104 nM
N/C(=N\O)c1ccc(-c2cc(CNc3cccc4cccnc34)on2)cc1  IC50 (CAPAN-1; cell growth or viability, MTS; 72 h): 4700 nM
Nc1ccn([C@@H]2O[C@H](CO)[C@@H](O)C2(F)F)c(=O)n1  IC50 (MP46; cell growth or viability, ATP luminescence; 72 h): 169 nM
N#Cc1ccc(-c2cc(CNc3cccc4cccnc34)on2)cc1  IC50 (CAPAN-1; cell growth or viability, MTS; 72 h): 13100 nM
O=C(CSc1nc2ccccc2s1)N/N=C/c1ccc(OCC(=O)Nc2cccc(Br)c2)cc1  IC50 (CAPAN-1; cell growth or viability, MTS; 72 h): > 100000 nM
FC(F)(F)c1cc(OCc2cc(-c3ccccn3)no2)c2ccccc2n1  IC50 (CAPAN-1; cell growth or viability, MTS; 72 h): > 100000 nM
COc1cccc2c1C(=O)c1c(O)c3c(c(O)c1C2=O)C[C@@](O)(C(=O)CO)C[C@@H]3O[C@H]1C[C@H](N)[C@H](O)[C@H](C)O1  IC50 (SW-620; cell growth or viability, MTT; 72 h): 300 nM
